These results are taken from PMC6368469 (Journal of clinical pharmacology, 2018).

The format of data set [1] is in vivo, human. The note with it: for Cmax / Cmin / AUC(0-t): plasma; for Cl/F: dose/AUC0–12.
A short description of data set [2]: Umbilical cord blood and maternal plasma concentrations at delivery. The class given is in vivo, human. The note with it: 15 patients, detection limit 0.039 μg/mL; for Detected in maternal plasma samples: number of samples at delivery; for Detected in cord plasma samples: number of samples.
Data set [3] in a line: Clinical and laboratory safety monitoring of mothers and infants. It counts as in vivo, human.
Data set [4] is described as follows: Stability in stored plasma. It counts as in vitro ADME. Conditions: plasma stored at −20°C. A digest of the protocol: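 Human plasma from study participants, stored at −20°C. Test compound and its metabolite were quantified together by reversed-phase HPLC-UV after acetonitrile protein precipitation. Supernatant was injected onto a C-18 column and eluted isocratically with 10mM potassium phosphate pH 4.2:ACN (62:38 v/v) at 1.2 mL/min. Detection was at 206 nm, with a detection limit of 0.039 μg/mL. Validation QC samples spanned multiple concentrations.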

Data set [5] concerns HIV. The note with it: cited from earlier work.
For data set [6] the following is noted: cited from earlier work.
The conditions of data set [7]: cited from earlier work. The source holds these as a separate data set.
[8] abbreviates: 1875mg BID 3rd trimester vs 1250mg BID postpartum, (90% CI).
[9] abbreviates: 3rd trimester, nelfinavir 1875mg BID, median (IQR), n = 18.
The mark [10] stands for this setting: postpartum, nelfinavir 1250mg BID, median (IQR), n=16.
The mark [11] stands for this setting: 1875mg BID 3rd trimester vs 1250mg BID postpartum, (90% CI), listed as Nelfinavir.

By AUC(0-t) is commonly meant the area under the concentration-time curve up to a stated or last time point. A higher AUC(0-t) goes with high exposure.

Where “and” joins values, the source holds several entries; their conditions need not be identical. Equal entries are not always repeated. Structures can show the parent of a compound that is named as a salt. Where two headings read alike, the source gives them in different places.

For the compound `Cc1c(O)cccc1C(=O)N[C@@H](CSc1ccccc1)[C@H](O)CN1C[C@H]2CCCC[C@H]2C[C@H]1C(=O)NC(C)(C)CO` [M8, hydroxyl-tert-butylamide], the “Cmin geometric mean ratio 3rd trimester/postpartum” value in data set [1] (setting [8]) is reported as 0.78 (0.40–1.26). Moreover, in data set [1] (setting [9]), the “M8/NFV AUC ratio” value is recorded as 0.11 (0.08–0.22), the Cmax was 0.66 (0.48–1.12) μg/mL and the Cmin is given as 0.11 (0.05–0.15) μg/mL. In data set [1] (setting [10]), the Cmax was 1.20 (1.07–1.71) μg/mL, the Cmin is listed as 0.14 (0.04–0.21) μg/mL and the “M8/NFV AUC ratio” value is reported as 0.30 (0.17–0.35). In data set [2], the “Detected in maternal plasma samples” value was found to be 10 and the “Detected in cord plasma samples” value is on record as 3.

Take `Cc1c(O)cccc1C(=O)N[C@@H](CSc1ccccc1)[C@H](O)CN1C[C@H]2CCCC[C@H]2C[C@H]1C(=O)NC(C)(C)C` [NFV, Nelfinavir mesylate]: the “Grade 3–4 adverse events treatment-related” value in data set [3] (18 patients) is “none were determined to be treatment-related”. Further, the Safety concerns result in data set [3] (increased dose 1875 mg twice daily in third trimester) was “No major safety concerns were noted”. Also, the Stability in plasma result in data set [4] is on record as “stable”. Also, the “Activity against HIV” value in data set [5] was “moderately potent activity”. For the same compound, the “Subjects meeting the AUC target during the 3rd trimester” value in data set [6] (in vivo, 1250 mg) is given as 56%. Also, in data set [6] (in vivo), the Placental crossing entry is given as “crossed the placenta poorly”. The “10th percentile AUC0–12 (target AUC)” value in data set [6] (non-pregnant historical controls) was 18500 ng·h/mL. In data set [1] (setting [8]), the “AUC0–12 geometric mean ratio 3rd trimester/postpartum” value was 0.98 (0.71–1.35), the “Cl/F geometric mean ratio 3rd trimester/postpartum” value is 1.54 (1.12–2.11), the “Cmax geometric mean ratio 3rd trimester/postpartum” value is 1.06 (0.85–1.34) and the “Cmin geometric mean ratio 3rd trimester/postpartum” value was 0.90 (0.71–1.16). In addition, in data set [1] (setting [11]), the “AUC0–12 geometric mean ratio 3rd trimester/postpartum” value is 0.98 and the “Cl/F geometric mean ratio 3rd trimester/postpartum” value amounted to 1.54. For the same compound, the “Participants with AUC0–12 above target (18.5 μg h/mL)” value in data set [1] (3rd trimester, 1875 mg twice daily, 15 of 18) is on record as 83%. Also, in data set [1] (setting [9]), the Cl/F is 54.9 (40.4–68.9) L/h and the Cmin was 0.47 (0.35–1.33) μg/mL. Moreover, in data set [1] (female, human, 1250 mg), the AUC(0-t) was 33500 ng·h/mL and 58.9 µM·h; the Cmax amounted to 5000 ng/mL. In addition, the AUC(0-t) in data set [1] (female, human, 1875 mg) was 34200 ng·h/mL and 60.2 µM·h. For the same compound, the “Patients with increased Cl/F during 3rd trimester compared to the postpartum period” value in data set [1] (number of pregnant patients) is 11 out of 18. In addition, in data set [1] (setting [10]), the Cmin was 0.52 (0.22–0.80) μg/mL and the Cl/F was 37.4 (28.7–43.7) L/h. In data set [1] (postpartum, 1250mg twice daily, 14 of 16), the “Participants with AUC0–12 above target (18.5 μg h/mL)” value amounted to 88%. In data set [2], the “Detected in maternal plasma samples” value is recorded as 13 out of 15 and the “Detected in cord plasma samples” value is on record as 10 out of 15.

For `CC(C)CN(C[C@@H](O)[C@H](Cc1ccccc1)NC(=O)O[C@H]1CO[C@H]2OCC[C@H]21)S(=O)(=O)c1ccc(N)cc1` [darunavir], the “AUC and Cmax in pregnancy” value in data set [7] (standard dosing) was “substantially decreased”.

As for `Cc1cc(C#N)cc(C)c1Oc1nc(Nc2ccc(C#N)cc2)nc(N)c1Br` [etravirine], the Exposure during pregnancy result in data set [7] is given as “increased”.
